The term Papp B→A denotes how fast a substance crosses the layer from the basolateral side. What is called inhibition is the relative decrease from the control value, in per cent. As usually defined, the IC50 is the midpoint of a concentration-inhibition curve. Higher therefore signals a need for much substance. Usually Papp A→B stands for how fast a substance crosses the layer from the apical side.

The values that follow come from ChEMBL document CHEMBL4480410, “Targeting the MKK7-JNK (Mitogen-Activated Protein Kinase Kinase 7-c-Jun N-Terminal Kinase) Pathway with Covalent Inhibitors” (J Med Chem, 2019).

Activity calls are given as the source filed them. The calls are words filed in the database; no cut-off is given here.

Series [1] is described as follows: Apparent permeability across basolateral to apical side in MDCK2-MDR1 cells at 10 uM after 2 hrs by transwell membrane based assay. Type of series: ADME, cell-based, Canis lupus familiaris. Particulars: dog, MDCK-MDR1. In outline:
(§1)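 Compound at 10 µM in HBSS added to apical or basolateral side of MDCKII-MDR1 monolayer, 2 h at 37 °C. Both sides quantified by LC-MS/MS; Papp A–B or B–A from receiver concentration and volume, time, membrane area and initial donor concentration.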

Series [2] deals with Tyrosine-protein kinase BTK (Homo sapiens) (UniProt Q06187). The series is described as follows: Inhibition of BTK (unknown origin) at 1 uM by proQinase-based assay relative to control.
For series [3], the target named is T1, Dual specificity mitogen-activated protein kinase kinase 7 (Mus musculus) (UniProt Q8CE90).
T1 sequence (whole entry): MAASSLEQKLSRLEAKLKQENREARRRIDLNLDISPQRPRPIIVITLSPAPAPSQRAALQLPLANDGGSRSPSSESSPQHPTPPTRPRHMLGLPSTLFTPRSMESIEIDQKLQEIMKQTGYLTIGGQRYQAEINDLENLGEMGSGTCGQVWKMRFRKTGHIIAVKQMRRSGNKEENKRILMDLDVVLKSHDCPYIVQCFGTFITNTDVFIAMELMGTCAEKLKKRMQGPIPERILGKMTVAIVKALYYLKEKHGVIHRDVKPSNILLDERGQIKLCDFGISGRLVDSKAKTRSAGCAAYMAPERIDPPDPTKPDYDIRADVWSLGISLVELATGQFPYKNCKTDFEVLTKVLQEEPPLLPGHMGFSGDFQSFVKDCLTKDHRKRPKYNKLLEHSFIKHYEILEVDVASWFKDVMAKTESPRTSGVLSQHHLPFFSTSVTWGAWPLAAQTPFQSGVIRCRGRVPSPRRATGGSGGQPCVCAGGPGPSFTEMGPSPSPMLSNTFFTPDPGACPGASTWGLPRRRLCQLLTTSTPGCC
The series is described as follows: Inhibition of MKK7 in mouse DRG cells assessed as reduction in JNK phosphorylation at 1 uM after 2 hrs by Western blot analysis. Type of series: cell-based. In outline: (§2)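 Dissociated DRG neurons plated on laminin for 3 h, medium replaced, compound added for a further 2 h. Neurons lysed in RIPA buffer with phosphatase inhibitors. Western blots probed for phospho-cJun, cJun, phospho-JNK and JNK.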

Series [4] has as its target T2, Dual specificity mitogen-activated protein kinase kinase 7 (Homo sapiens) (UniProt O14733).
T2 sequence (whole entry): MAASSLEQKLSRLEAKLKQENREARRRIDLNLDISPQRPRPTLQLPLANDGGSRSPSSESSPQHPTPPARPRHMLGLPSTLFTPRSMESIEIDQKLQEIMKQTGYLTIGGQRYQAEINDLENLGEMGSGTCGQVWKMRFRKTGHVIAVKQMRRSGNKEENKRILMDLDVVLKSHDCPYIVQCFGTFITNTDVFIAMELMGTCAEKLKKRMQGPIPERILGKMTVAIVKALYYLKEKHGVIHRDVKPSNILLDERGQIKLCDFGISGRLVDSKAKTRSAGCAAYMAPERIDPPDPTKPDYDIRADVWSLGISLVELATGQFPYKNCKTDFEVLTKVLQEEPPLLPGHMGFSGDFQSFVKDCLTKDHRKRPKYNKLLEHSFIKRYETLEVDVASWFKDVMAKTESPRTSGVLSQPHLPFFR
The experiment in a line: Covalent binding affinity to MKK7 (unknown origin) assessed as formation of covalent bond with Cys218 residues by MS/MS analysis. The gist of the method: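 Protein at 1 mg/mL incubated with 2-fold molar excess of compound, 30 min on ice, then denatured and run on 15% SDS gel. Band excised, reduced with 50 mM DTT (1 h, 37 °C), alkylated with 55 mM iodoacetamide (1 h, 20 °C), digested with 0.1 mg/mL trypsin 20 h at 30 °C, acidified with TFA. Analysed by ion-trap MS/MS.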

The nature of series [5]: Inhibition of N-terminal His-tagged MKK7 beta1 S273D/T275D double mutant (unknown origin) expressed in insect cells using JNK1 K55M mutant as substrate by ADP-Glo assay. Set-up: species or system Homo sapiens. The gist of the method: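 ADP-Glo luminescence run per supplier protocol. Kinase: MKK7 beta1 (aa 1-462, TEV-cleavable N-terminal His6 tag, S273D/T275D) expressed in Sf9 insect cells, used at 20 nM. Substrate: JNK1 K55M at 5 µM. Compound dispensed acoustically; read on plate reader.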
(In ADP-Glo the light output rises with the ADP produced.)

Series [6] has as its target T1, Dual specificity mitogen-activated protein kinase kinase 7 (Mus musculus). The experiment in a line: Inhibition of MKK7 in mouse DRG cells assessed as reduction in cJUN phosphorylation at 1 uM after 2 hrs by Western blot analysis. Type of series: cell-based. The gist of the method: as §2
A short description of series [7]: Stability in human plasma assessed as compound remaining at 5 uM after 1 hr by LC/MS analysis. The class given is ADME, cell-free. Particulars: read-out: Stability. In outline: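 Compound at 5 µM incubated 1 h at 37 °C in human or mouse plasma; percentage remaining quantified by LC/MS.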
The nature of series [8]: Apparent permeability across apical to basolateral side in MDCK2-MDR1 cells at 10 uM after 2 hrs by transwell membrane based assay. Type of series: ADME, cell-based, Canis lupus familiaris. Particulars: dog, MDCK-MDR1. The gist of the method: as §1
Series [9] is described as follows: Protein binding in mouse plasma at 5 uM after 6 hrs by LC/MS analysis. The class given is ADME, cell-free. Particulars: read-out: PPB (converted). In outline: (§3)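 Equilibrium dialysis of plasma with compound at 5 µM, 6 h at 37 °C; final compound concentrations determined by LC/MS to give percent bound.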
The nature of series [10]: Apparent permeability across basolateral to apical side in human Caco2 cells at 5 uM after 2 hrs by transwell membrane based assay. Type of series: ADME, cell-based, Caco-2. Particulars: Caco-2. In outline: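 10 mM DMSO stock diluted to 5 µM final in HBSS pH 7.4; 2 h at 37 °C, 5% CO2 on Caco-2 monolayers grown 21 days on transwell membranes.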
(Passage across Caco-2 layers is used to estimate intestinal permeability.)

Series [11] in a line: Protein binding in human plasma at 5 uM after 6 hrs by LC/MS analysis. The class given is ADME, cell-free. Particulars: read-out: PPB (converted). In outline: as §3

Sequence of Tyrosine-protein kinase BTK (Homo sapiens) (Q06187 whole entry): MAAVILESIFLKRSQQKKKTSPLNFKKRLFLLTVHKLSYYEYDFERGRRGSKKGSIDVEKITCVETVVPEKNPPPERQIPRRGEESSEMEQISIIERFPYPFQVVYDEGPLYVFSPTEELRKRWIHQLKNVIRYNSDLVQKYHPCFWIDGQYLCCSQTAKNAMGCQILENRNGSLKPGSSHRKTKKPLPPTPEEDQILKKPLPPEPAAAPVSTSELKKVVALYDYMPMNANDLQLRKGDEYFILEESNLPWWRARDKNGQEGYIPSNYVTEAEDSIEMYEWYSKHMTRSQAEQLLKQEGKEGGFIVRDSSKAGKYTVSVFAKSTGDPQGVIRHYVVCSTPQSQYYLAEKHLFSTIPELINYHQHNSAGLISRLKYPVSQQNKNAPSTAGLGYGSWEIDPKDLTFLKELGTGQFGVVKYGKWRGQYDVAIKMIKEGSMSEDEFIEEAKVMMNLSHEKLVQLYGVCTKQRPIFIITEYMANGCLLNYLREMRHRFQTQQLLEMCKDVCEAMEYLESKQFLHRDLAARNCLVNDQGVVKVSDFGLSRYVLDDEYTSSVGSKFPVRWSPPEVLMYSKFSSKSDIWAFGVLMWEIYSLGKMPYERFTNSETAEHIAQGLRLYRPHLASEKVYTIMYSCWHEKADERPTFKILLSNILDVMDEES

As for `C=CC(=O)N1CCC[C@@H](n2nc(-c3cn(-c4ccc(C(C)=O)cc4)nn3)c3c(N)ncnc32)C1`, the Papp B→A at 2 h, 10 µM in [1] was 4 ×10⁻⁶ cm/s. The inhibition in series [2] is greater than 50%. Besides, the inhibition entry in [3] and in [6] was “Active” throughout. In series [4], the result was Active. Besides, the midpoint of inhibition in series [5], the IC50, lay at 10 nM. Further, the remaining at 1 h, 5 µM in [7] is greater than 99%. The Papp A→B at 2 h, 10 µM in series [8] came to 9 ×10⁻⁶ cm/s. In addition, the fraction unbound at 6 h, 5 µM was 0.073 in series [9] and 0.04 in [11]. Also, the Papp B→A at 2 h, 5 µM in [10] was 13 ×10⁻⁶ cm/s.
